Measured values as given in ChEMBL document CHEMBL4610026, “Design, synthesis and evaluation of protein disulfide isomerase inhibitors with nitric oxide releasing activity” (Bioorg Med Chem Lett, 2020).
Activity calls are given as the source filed them. No cut-off for these calls is given here.

What was measured:
HeLa [1] = assay: Antiproliferative activity against human HeLa cells assessed as cell growth inhibition by CCK-8 assay; format: functional, cell-based
HeLa [2] = assay: Antiproliferative activity against human HeLa cells assessed as cell growth inhibition at 600 uM by CCK-8 assay relative to control; format: functional; conditions: read-out: GI
[3] = target: T1, Protein disulfide-isomerase (Bos taurus) (UniProt P05307); assay: Inhibition of bovine liver PDI at 50 uM preincubated for 30 mins followed by insulin addition for 1 hr by insulin-aggregation assay relative to control
T1 sequence (whole entry): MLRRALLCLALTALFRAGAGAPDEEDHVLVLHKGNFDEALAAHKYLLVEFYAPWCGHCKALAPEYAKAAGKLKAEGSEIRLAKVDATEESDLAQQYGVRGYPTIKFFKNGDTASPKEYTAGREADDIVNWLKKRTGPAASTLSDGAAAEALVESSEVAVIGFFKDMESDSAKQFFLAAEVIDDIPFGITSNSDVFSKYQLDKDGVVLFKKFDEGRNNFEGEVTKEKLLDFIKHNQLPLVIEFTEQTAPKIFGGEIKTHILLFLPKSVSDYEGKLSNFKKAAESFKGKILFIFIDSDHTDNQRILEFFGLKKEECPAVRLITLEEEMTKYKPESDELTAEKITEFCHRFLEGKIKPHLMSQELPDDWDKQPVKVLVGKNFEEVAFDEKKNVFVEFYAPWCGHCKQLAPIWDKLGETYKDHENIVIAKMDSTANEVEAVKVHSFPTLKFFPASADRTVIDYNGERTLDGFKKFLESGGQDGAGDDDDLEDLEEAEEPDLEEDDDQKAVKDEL

SH-SY5Y [4] = assay: Antiproliferative activity against human SH-SY5Y cells assessed as cell growth inhibition by CCK-8 assay; format: functional, cell-based
SH-SY5Y [5] = assay: Antiproliferative activity against human SH-SY5Y cells assessed as cell growth inhibition at 600 uM by CCK-8 assay relative to control; format: functional; conditions: read-out: GI
Homo sapiens [6] = species on record: Homo sapiens; assay: Nitrosylation activity at recombinant PDI (unknown origin) assessed as generation of S-nitrosylated PDI at 50 uM measured after 30 mins by biotin switch assay based Western blot analysis
Procedure, shortened: (§1)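 Biotin-switch detection of S-nitrosylated PDI: 400 ng purified recombinant PDI exposed to NO donor (1, 50, 300 or 600 μM) for 30 min, or left untreated.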

Homo sapiens [7] = species on record: Homo sapiens; assay: Nitrosylation activity at recombinant PDI (unknown origin) assessed as generation of s-nitrosylated PDI at 50 uM measured after 30 mins in presence of dithiothreitol by biotin switch assay based Western blot analysis; procedure, shortened: as §1
HEK-293T = assay: Cytotoxicity against human HEK293T cells assessed as cell growth inhibition; format: cell-based
Homo sapiens [8] = species on record: Homo sapiens; assay: Nitrosylation activity at recombinant PDI (unknown origin) assessed as generation of S-nitrosylated PDI at 600 uM measured after 30 mins in presence of dithiothreitol by biotin switch assay based Western blot analysis; procedure, shortened: as §1
[9] = target: T1, Protein disulfide-isomerase (Bos taurus); assay: Inhibition of bovine liver PDI preincubated for 30 mins followed by insulin addition for 1 hr by insulin-aggregation assay
Homo sapiens [10] = species on record: Homo sapiens; assay: Nitrosylation activity at recombinant PDI (unknown origin) assessed as generation of S-nitrosylated PDI at 600 uM measured after 30 mins by biotin-switch assay based Western blot analysis; procedure, shortened: as §1
[11] = target: T1, Protein disulfide-isomerase (Bos taurus); conditions: 0.1 to 50 uM
HeLa [12] = assay: Antiproliferative activity against human HeLa cells assessed as cell growth inhibition at 5 uM by CCK-8 assay; format: functional, cell-based
SH-SY5Y [13] = assay: Antiproliferative activity against human SH-SY5Y cells assessed as cell growth inhibition at 5 uM by CCK-8 assay; format: functional, cell-based

Structure (SMILES)	growth inhibition (GI) (HeLa [1])	inhibition of growth at 600 µM (HeLa [2])	inhibition [3]	growth inhibition (GI) (SH-SY5Y [4])	inhibition of growth at 600 µM (SH-SY5Y [5])	Activity (Homo sapiens [6])	Activity (Homo sapiens [7])	Activity (HEK-293T)	Activity (Homo sapiens [8])	inhibition [9]	Activity (Homo sapiens [10])	inhibition [11]	growth inhibition (GI) (HeLa [12])	growth inhibition (GI) (SH-SY5Y [13])
N[C@@H](CCC(=O)N[C@@H](CSN=O)C(=O)NCC(=O)O)C(=O)O [S-NITROSOGLUTATHIONE]	Active	40%	inactive	Active	40%	Active	inactive	Non-Toxic						
C#CCOC(=O)C1(C)c2[nH]c3ccccc3c2CCN1C(=O)CN(N=O)c1ccccc1 (stereo not given)	Dose-dependent effect	40%	50%	Dose-dependent effect	40%			Non-Toxic	inactive	Dose-dependent effect	Active			
C#CCOC(=O)C1(C)c2[nH]c3ccccc3c2CCN1C(=O)CCl (stereo not given)												Active	Active	Active
